In ChEMBL document CHEMBL1773040, “Briarane diterpenes diminish COX-2 expression in human colon adenocarcinoma cells” (2011):
Calls of active or inactive are those of the source. No cut-off for these calls is given here.

How the values were obtained:
[1] = system: Caco-2; assay: Decrease in PMA-induced COX-2 mRNA expression in human Caco2 cells at 5 to 15 uM after 24 hrs by PCR analysis; assay type: functional, cell-based
[2] = system: RAW264.7; assay: Decrease in PMA-induced COX-2 mRNA expression in mouse RAW264.7 cells at 5 to 15 uM after 24 hrs by PCR analysis; assay type: functional, cell-based
Outline: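 RAW 264.7 monolayers stimulated with PMA and co-incubated with compound (0–15 μM) for 24 h. Total RNA isolated; equal RNA amounts reverse-transcribed to cDNA. COX-2 fragments amplified by PCR: 94 C 3 min, then 35 cycles of 94 C 30 s, 56 C 1 min, 78 C 30 s. GAPDH served as reference.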

[3] = system: Caco-2; assay: Cytotoxicity against human Caco2 cells assessed as decrease in cell viability at 5 to 30 uM after 24 hrs by trypan blue exclusion assay; assay type: functional, cell-based
Outline: (§1)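 Caco-2 cells kept in MEM with 10% heat-inactivated FBS, penicillin G and streptomycin at 37 C, 5% CO2. Compounds given from a 5 mg/mL DMSO stock; exponentially growing cells seeded in complete medium with compound for 24 h. Floating and adherent cells pooled, mixed with 0.4% trypan blue, and stained/unstained cells counted by hemacytometer. Each experiment run three times.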

[4] = system: Caco-2; assay: Cytotoxicity against human Caco2 cells assessed as decrease in cell viability at 30 uM after 24 hrs by trypan blue exclusion assay; assay type: functional; outline: as §1
[5] = system: Caco-2; assay: Decrease in PMA-induced COX-2 mRNA expression in human Caco2 cells at 10 to 15 uM after 24 hrs by PCR analysis; assay type: functional, cell-based
[6] = system: Caco-2; assay: Cytotoxicity against human Caco2 cells assessed as decrease in cell viability at 20 uM after 24 hrs by trypan blue exclusion assay; assay type: functional; outline: as §1
[7] = system: Caco-2; assay: Cytotoxicity against human Caco2 cells assessed as decrease in cell viability at 15 uM after 24 hrs by trypan blue exclusion assay; assay type: functional; outline: as §1

CC(=O)O[C@@H]1C[C@H](O)[C@@]2(C)C=C[C@@H](OC(C)=O)[C@@](C)(O)[C@@H]2[C@H](OC(C)=O)[C@]23O[C@@]2(C)C(=O)O[C@H]3/C=C\1C [BRIALALEPOLIDE A]
Activity [1]: inactive | Activity [2]: inactive | Activity [3]: Dose-dependent effect | Activity [4]: 50%

CCCCCC(=O)O[C@@H]1C[C@H](O)[C@@]2(C)C=C[C@@H](OC(C)=O)[C@@](C)(O)[C@@H]2[C@H](OC(C)=O)[C@]23O[C@@]2(C)C(=O)O[C@H]3/C=C\1C [BRIALALEPOLIDE B]
Activity [2]: Active | Activity [3]: Dose-dependent effect | Activity [5]: Active | Activity [6]: 50%

CCCCCCCC(=O)O[C@@H]1C[C@H](O)[C@@]2(C)C=C[C@@H](OC(C)=O)[C@@](C)(O)[C@@H]2[C@H](OC(C)=O)[C@]23O[C@@]2(C)C(=O)O[C@H]3/C=C\1C [BRIALALEPOLIDE C]
Activity [7]: 50% | Activity [2]: Active | Activity [3]: Dose-dependent effect | Activity [5]: Active | Activity [4]: 75%
